Reference: ChEMBL document CHEMBL1667737, “Cytochrome P450 3A4 inhibitory constituents of the wood of Taxus yunnanensis” (J Nat Prod, 2011)

What was measured:
Cytochrome P450 3A4 = Cytochrome P450 3A4 (Homo sapiens, UniProt P08684); experiment: Inhibition of CYP3A4 after 30 mins by fluorometric assay; format: ADME
Procedure, shortened: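 cDNA-expressed CYP3A4 in insect cell microsomes (with insect cell control protein) O-dealkylating 7-benzyloxy-4-trifluoromethylcoumarin to fluorescent 7-HFC. Samples in MeOH, 8-point 1:3 serial dilutions in pH 7.4 potassium phosphate with an NADP+/glucose-6-phosphate/G6PDH/MgCl2 regenerating system. 10 min prewarm, 30 min at 37 °C, stopped with acetonitrile–Tris base. Triplicate; IC50 by linear interpolation.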

Cytochrome P450 2D6 = Cytochrome P450 2D6 (Homo sapiens, UniProt P10635); experiment: Inhibition of CYP2D6 after 30 mins by fluorometric assay; format: ADME
Cytochrome P450 2D6, sequence (P10635 whole entry): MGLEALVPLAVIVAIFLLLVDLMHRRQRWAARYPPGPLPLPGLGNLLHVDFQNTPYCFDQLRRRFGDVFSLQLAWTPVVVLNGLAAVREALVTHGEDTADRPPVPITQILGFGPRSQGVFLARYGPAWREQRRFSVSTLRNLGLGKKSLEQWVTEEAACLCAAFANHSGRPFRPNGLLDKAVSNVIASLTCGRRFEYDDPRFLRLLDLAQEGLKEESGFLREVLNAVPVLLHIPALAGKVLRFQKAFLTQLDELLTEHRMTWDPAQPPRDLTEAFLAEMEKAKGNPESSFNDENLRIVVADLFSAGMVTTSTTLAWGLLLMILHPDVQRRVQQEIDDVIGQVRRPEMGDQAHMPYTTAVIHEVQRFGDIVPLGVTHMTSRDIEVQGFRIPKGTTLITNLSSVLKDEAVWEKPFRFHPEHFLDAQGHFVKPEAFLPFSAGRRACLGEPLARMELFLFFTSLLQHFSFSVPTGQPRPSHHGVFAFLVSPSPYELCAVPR
Procedure, shortened: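 cDNA-expressed CYP2D6 in insect cell microsomes with AMMC ([…] in the enzyme/substrate mix), in pH 7.4 phosphate buffer with an NADP+/glucose-6-phosphate/G6PDH/MgCl2 regenerating system. Compound in MeOH, eight-point 1:3 serial dilution. 10 min prewarm, then 30 min at 37 °C. Stopped with acetonitrile–Tris. Triplicate; IC50 by linear interpolation.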

Cytochrome P450 3A4, sequence (P08684 whole entry): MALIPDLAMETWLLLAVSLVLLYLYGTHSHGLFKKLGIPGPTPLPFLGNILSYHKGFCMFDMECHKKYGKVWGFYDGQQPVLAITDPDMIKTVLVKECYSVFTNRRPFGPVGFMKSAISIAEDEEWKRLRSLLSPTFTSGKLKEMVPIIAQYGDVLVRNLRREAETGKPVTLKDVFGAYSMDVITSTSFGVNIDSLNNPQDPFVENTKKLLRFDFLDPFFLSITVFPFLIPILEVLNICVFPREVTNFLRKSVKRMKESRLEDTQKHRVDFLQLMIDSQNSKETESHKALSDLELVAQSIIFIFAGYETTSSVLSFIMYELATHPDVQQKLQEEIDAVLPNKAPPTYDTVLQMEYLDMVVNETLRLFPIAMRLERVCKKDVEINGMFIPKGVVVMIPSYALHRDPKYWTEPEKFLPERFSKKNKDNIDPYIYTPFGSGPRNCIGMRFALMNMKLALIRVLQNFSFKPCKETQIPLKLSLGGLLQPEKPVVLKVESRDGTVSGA

IC50 (Cytochrome P450 3A4)	IC50 (Cytochrome P450 2D6)	Structure (SMILES)	IC50 (Cytochrome P450 3A4; read-out: IC50) [µM]	IC50 (Cytochrome P450 2D6; read-out: IC50) [µM]
Not Active	Not Active	COc1cc2c(cc1O)C(=O)[C@@H](CO)[C@H](CO)C2		
		COc1cc([C@H]2OC[C@H]([C@@H](O)c3ccc(O)c(OC)c3)[C@@H]2CO)ccc1O	66.5	> 100
		COc1cc([C@@H]2Oc3cc(CCCO)ccc3O[C@H]2CO)ccc1O	54.2	> 100
Not Active	Not Active	COc1cc([C@H](O)[C@H]2CO[C@H](c3ccc(O)c(O)c3)[C@H]2CO)ccc1O [(7R)-7-HYDROXYTAXIRESINOL]		
		COc1cc(C[C@@H](CO)[C@H](CO)Cc2ccc(O)c(OC)c2)ccc1O [(+)-SECOISOLARICIRESINOL]	47.3	> 100
		COc1cc([C@H]2c3cc(O)c(OC)cc3C[C@H]3C(=O)OC[C@H]23)ccc1O [ALPHA-CONIDENDRIN]	0.2	17.7
		COc1cc([C@H]2c3cc(O)c(OC)cc3C[C@@H](CO)[C@@H]2CO)ccc1O [ISOLARICIRESINOL]	> 100	97.7
Not Active	Not Active	COc1cc2c(cc1O)[C@H](c1ccc(O)c(O)c1)[C@@H](CO)[C@H](CO)C2 [ISOTAXIRESINOL]		
		COc1cc(C[C@H]2CO[C@H](c3ccc(O)c(OC)c3)[C@H]2CO)ccc1O [LARICIRESINOL]	25.6	> 100
		COc1cc(C[C@H]2CO[C@H](c3ccc(O)c(O)c3)[C@H]2CO)ccc1O [TAXIRESINOL]	85.6	68.1

Structure (SMILES)	IC50 (Cytochrome P450 3A4)	IC50 (Cytochrome P450 2D6)	IC50 (Cytochrome P450 3A4; read-out: IC50) [µM]	IC50 (Cytochrome P450 2D6; read-out: IC50) [µM]
COc1cc([C@@H](O)[C@@H]2CO[C@H](c3ccc(O)c(OC)c3)[C@H]2CO)ccc1O [TANEGOOL]	Not Active	Not Active		
